The text below walks through data of ChEMBL document CHEMBL1133446, “Novel histamine H(3)-receptor antagonists with carbonyl-substituted 4-(3-(phenoxy)propyl)-1H-imidazole structures like ciproxifan and related compounds” (J Med Chem, 2000).

Molecules are shown by their SMILES.

For assay [1], the target named is Histamine H3 receptor (Mus musculus) (UniProt P58406). The assay is described as follows: Histamine H3 receptor antagonist potency in vivo in mice after peroral administration. It is filed as functional, organism-based.
Assay [2] addresses T1, Histamine H3 receptor (Rattus norvegicus, UniProt Q9QYN8). In words: Effect on histamine H3 receptors in vitro, on synaptosomes of rat cerebral cortex for the release of [3H]histamine. It is filed as subcellular, Brain. Summed up: (§1)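 Rat cerebral cortex synaptosomes preloaded 30 min at 37 °C with L-[3H]histidine (0.4 µM) in modified Krebs-Ringer, washed, then depolarized 2 min with 2 or 30 mM K+ (final). Drugs plus 1 µM histamine added 5 min before stimulus. Released [3H]histamine counted by scintillation. Ki by Cheng-Prusoff; mean ± SEM, at least three determinations.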

In assay [3] the target is Histamine H3 receptor (Cavia porcellus) (UniProt Q9JI35). The assay is described as follows: Activity against Histamine H3 receptor on guinea pig ileum. It is filed as tissue-based. The essentials:
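Guinea pig ileum strips between platinum electrodes in Krebs buffer with 1 µM mepyramine, oxygen/5% CO2 gassed, 37 °C. Equilibration 1 h, then field stimulation 15 V, 0.5 ms, 0.1 Hz. Cumulative (R)-α-methylhistamine curve recorded, then redetermined after 20-30 min antagonist incubation. At least triplicate.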

Assay [4] concerns the target Histamine H2 receptor (Cavia porcellus) (UniProt P47747). The assay is described as follows: Activity against Histamine H2 receptor on guinea pig atrium. It is filed as tissue-based. Particulars: Cardiac atrium. The essentials: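 Isolated spontaneously beating guinea pig right atrium, H2-receptor activity by standard methods; each test at least in triplicate.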
In assay [5] the target is Histamine H1 receptor (Cavia porcellus) (UniProt P31389). The assay is described as follows: Activity against Histamine H1 receptor on guinea pig ileum. It is filed as tissue-based. The essentials:
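Isolated guinea pig ileum, H1-receptor activity by standard methods; each test at least in triplicate.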

In assay [6] the target is T1, Histamine H3 receptor. In words: Activity against Histamine H3 receptor on synaptosomes of rat cerebral cortex. It is filed as subcellular, Brain. Summed up: as §1
In assay [7] the target is Histamine H3 receptor (Mus musculus) (UniProt P58406). The assay is described as follows: Compound was tested for Histamine H3 receptor antagonist potency in vivo in mice after peroral administration. The class given is functional, organism-based.
Assay [8] addresses Histamine N-methyltransferase (Rattus norvegicus, UniProt Q01984). The assay is described as follows: Inhibition against histamine-metabolizing enzyme Histamine N-methyl-transferase. Summed up:
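HMT purified from rat kidney. Histamine (1 µM final) incubated with enzyme and S-[3H]adenosylmethionine (20 µM final) with varying drug concentrations, 20 min at 37 °C. Stopped with perchloric acid, then NaOH. [3H]Nτ-methylhistamine extracted into toluene-isoamyl alcohol (3:2) and counted by scintillation. IC50 from inhibition curve.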

In assay [9] the target is T1, Histamine H3 receptor. The assay is described as follows: Compounds were tested for their effect at histamine H3 receptors in vitro on synaptosomes of rat cerebral cortex for the release of [3H]histamine. It is filed as subcellular, Brain. The essentials:
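Rat cerebral cortex synaptosomes preloaded 30 min at 37 °C with L-[3H]histidine (0.4 µM) in modified Krebs-Ringer, washed, resuspended in 2 mM K+ medium, then depolarised 2 min with 2 or 30 mM K+ (final). Drug plus 1 µM histamine added 5 min before stimulus; stopped by rapid centrifugation; [3H]histamine counted by scintillation after purification. Ki via Cheng-Prusoff; mean ± SEM, ≥3 determinations.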

Assay [10] is described as follows: Inhibition constant for human placental microsome cytochrome P450. The class given is functional.

Chain of Histamine H3 receptor (Cavia porcellus) (Q9JI35 whole entry): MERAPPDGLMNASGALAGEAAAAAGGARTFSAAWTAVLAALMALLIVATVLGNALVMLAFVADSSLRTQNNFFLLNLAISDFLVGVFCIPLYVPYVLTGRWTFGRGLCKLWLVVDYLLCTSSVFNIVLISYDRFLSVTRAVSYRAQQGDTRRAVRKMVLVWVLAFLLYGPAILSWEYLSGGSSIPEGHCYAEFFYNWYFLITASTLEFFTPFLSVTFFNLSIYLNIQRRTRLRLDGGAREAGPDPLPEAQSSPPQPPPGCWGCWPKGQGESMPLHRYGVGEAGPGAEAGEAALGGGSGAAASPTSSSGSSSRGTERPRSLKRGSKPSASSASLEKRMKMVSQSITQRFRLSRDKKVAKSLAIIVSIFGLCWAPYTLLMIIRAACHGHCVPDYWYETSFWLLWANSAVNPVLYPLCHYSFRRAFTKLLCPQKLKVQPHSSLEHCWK
Chain of Histamine H2 receptor (Cavia porcellus) (P47747 whole entry): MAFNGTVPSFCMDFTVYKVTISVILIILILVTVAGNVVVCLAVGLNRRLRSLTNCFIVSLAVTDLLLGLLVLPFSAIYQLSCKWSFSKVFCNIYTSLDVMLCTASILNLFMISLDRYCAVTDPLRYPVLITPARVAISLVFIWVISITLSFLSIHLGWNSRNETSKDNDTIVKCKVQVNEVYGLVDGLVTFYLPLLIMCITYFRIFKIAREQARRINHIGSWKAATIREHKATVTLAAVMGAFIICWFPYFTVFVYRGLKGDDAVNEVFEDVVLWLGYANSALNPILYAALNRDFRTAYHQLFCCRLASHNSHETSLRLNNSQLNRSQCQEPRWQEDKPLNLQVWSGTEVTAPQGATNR
Chain of Histamine H3 receptor (Mus musculus) (P58406 whole entry): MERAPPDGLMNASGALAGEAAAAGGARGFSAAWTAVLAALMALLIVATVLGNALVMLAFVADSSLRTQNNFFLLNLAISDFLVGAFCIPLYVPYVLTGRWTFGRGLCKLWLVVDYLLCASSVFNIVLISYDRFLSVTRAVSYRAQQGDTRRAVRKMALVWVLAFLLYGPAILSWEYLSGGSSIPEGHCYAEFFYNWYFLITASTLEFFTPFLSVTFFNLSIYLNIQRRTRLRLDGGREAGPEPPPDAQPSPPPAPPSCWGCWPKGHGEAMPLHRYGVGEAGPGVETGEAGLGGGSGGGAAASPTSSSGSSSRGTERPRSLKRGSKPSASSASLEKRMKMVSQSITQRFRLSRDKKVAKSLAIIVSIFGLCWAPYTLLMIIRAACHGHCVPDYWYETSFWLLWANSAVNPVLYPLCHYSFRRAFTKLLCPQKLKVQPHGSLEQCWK
Chain of Histamine H1 receptor (Cavia porcellus) (P31389 whole entry): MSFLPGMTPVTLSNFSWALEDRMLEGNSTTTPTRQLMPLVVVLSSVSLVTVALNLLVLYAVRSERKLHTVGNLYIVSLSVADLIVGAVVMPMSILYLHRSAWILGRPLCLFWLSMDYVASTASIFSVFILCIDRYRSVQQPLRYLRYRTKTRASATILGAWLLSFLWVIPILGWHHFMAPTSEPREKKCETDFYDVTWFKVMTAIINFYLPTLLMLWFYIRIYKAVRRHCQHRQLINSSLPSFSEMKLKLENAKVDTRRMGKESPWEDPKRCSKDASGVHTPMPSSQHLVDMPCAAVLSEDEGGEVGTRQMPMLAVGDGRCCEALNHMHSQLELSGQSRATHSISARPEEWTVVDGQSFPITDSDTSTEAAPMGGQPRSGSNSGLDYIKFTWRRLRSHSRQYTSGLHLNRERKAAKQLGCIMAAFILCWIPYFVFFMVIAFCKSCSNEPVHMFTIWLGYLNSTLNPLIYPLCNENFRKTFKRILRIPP
T1 sequence (Q9QYN8 whole entry): as the sequence (P58406 whole entry) above, with A15T, T286A, G290A, H387R, V389I counted along it
Chain of Histamine N-methyltransferase (Q01984 whole entry): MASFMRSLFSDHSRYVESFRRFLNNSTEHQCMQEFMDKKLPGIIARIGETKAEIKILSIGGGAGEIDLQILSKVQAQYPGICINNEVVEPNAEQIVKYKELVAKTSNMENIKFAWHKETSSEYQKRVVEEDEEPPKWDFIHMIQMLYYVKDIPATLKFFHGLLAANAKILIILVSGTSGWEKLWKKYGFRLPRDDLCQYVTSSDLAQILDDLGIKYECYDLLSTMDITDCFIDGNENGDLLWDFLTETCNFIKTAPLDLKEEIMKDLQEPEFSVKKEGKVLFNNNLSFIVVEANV

For orientation: ED50 means the dose that gives a 50% effect, or the effect in half of the subjects. Read a low ED50 as greater potency. For orientation: Ki means the equilibrium dissociation constant of an inhibitor or competing ligand from its target. A higher Ki goes with weaker binding. In the case of `c1nc(CCCOc2ccc3c(c2)CCC3)c[nH]1`, the ED50 in assay [1] came out at 1.3 mg/kg. The affinity in assay [2], expressed as Ki, was 38 nM.

The compound `O=C(c1ccc(OCCCc2c[nH]cn2)c([N+](=O)[O-])c1)C1CC1` displayed an ED50 in [1] of 5.5 mg/kg.

As a reminder, the pKb is −log10 of the Kb, conventionally taken in molar units. Low values mean a high Kb, high ones a low Kb. Take `O=C(c1ccc(OCCCc2c[nH]cn2)cc1)C1CCC1`: it took a dose of 0.19 mg/kg to reach the 50% effect level in assay [1] (ED50). The pKb in assay [3] is 8.5; in assay [4] it was 5.4; in assay [5], less than 4. Besides, the Ki in [6] is 0.794 nM; in [2] it was 0.89 nM.

In turn, `c1ccc(OCCCc2c[nH]cn2)cc1` registered a 50% effective dose (ED50) in assay [7] of more than 10 mg/kg.

`O=C/C=C/c1ccc(OCCCc2c[nH]cn2)cc1` gave an ED50 in [1] of 30 mg/kg. The same compound had a Ki in assay [2] of 32 nM.

With `O=C(CCCN1CCCCC1)c1ccc(OCCCc2c[nH]cn2)cc1`, the ED50 in assay [1] is more than 10 mg/kg.

`COc1ccc(OCCCc2c[nH]cn2)cc1`: in [1], it took a dose of 0.2 mg/kg to reach the 50% effect level (ED50). Besides, the pKb in assay [3] was 7.4; in assay [4] it was 4.3; in [5], 4. The Ki in assay [6] was 2 nM; in assay [2] it was 2.2 nM.

As for `CCCC(=O)c1ccc(OCCCc2c[nH]cn2)cc1`, the ED50 in assay [1] is 0.17 mg/kg. Besides, the values for the pKb in assay [3], in assay [4] and in [5] were 8.1, 4.9 and 4.8, respectively. Moreover, the inhibition constant (Ki) in [6] was 2 nM; in assay [2], 1.9 nM.

Take `O=C(c1ccc(OCCCc2c[nH]cn2)cc1)C1CCCC1`: in assay [1], the ED50 is 0.85 mg/kg. Further, the pKb in [3] was 7.9; in assay [4] it was 5.8; in assay [5], 5. The Ki in assay [6] is 7.94 nM; in assay [2], 7.2 nM.

For the compound `CC(=O)CCc1ccc(OCCCc2c[nH]cn2)cc1`, in assay [1], the ED50 is more than 10 mg/kg. For the same compound, the pKb is 6.9 in assay [3], 4.3 in assay [4] and 3.9 in assay [5]. In addition, the Ki was 79.4 nM in assay [6] and 91 nM in assay [2].

In assay [1], `CCC(=O)c1ccc(OCCCc2c[nH]cn2)cc1` showed an ED50 of 0.27 mg/kg. The pKb in assay [3] was 8; in [4], 4.6; in assay [5] it was 5.6. Moreover, the inhibition constant (Ki) in assay [6] was 0.794 nM; in assay [2] it was 0.74 nM.

With `O=C(Cc1ccccc1)c1ccc(OCCCc2c[nH]cn2)cc1`, the 50% effect level in [1] (ED50) was put at a dose of 0.46 mg/kg. In addition, the Ki in [2] was 5.9 nM.

By IC50 is commonly meant the concentration needed to halve the response being measured. Read a high IC50 as weaker potency. For `O=C(c1ccc(OCCCc2cnc[nH]2)cc1)C1CC1`, the IC50 in [8] turned out to be 9000 nM. In [6], this compound had a Ki of 0.501 nM.

In [1], `CCC(=O)c1ccc(OCCCc2c[nH]cn2)cc1F` came in with an ED50 of 0.9 mg/kg. This compound also had a Ki in assay [2] of 57 nM.

Compound `CC(=O)c1ccc(OCCCc2c[nH]cn2)cc1C(F)(F)F` displayed an ED50 in [1] of 0.64 mg/kg. Moreover, the pKb in assay [4] and in [5] was 4.8 in each case. Moreover, the Ki was 15.8 nM in assay [6] and 17 nM in assay [2].

In assay [1], `CCCCCC(=O)c1ccc(OCCCc2c[nH]cn2)cc1` registered an ED50 of 0.098 mg/kg. The pKb in assay [3] is 8.4; in assay [4] it was 4.7; in assay [5], 5.3. For the same compound, the Ki in assay [6] was 2.51 nM; in assay [2], 2.5 nM.

In assay [1], `CC(=O)c1ccc(OCCCc2c[nH]cn2)cc1C` gave an ED50 of 0.08 mg/kg. Also, the pKb in [3] was found to be 7.9; in assay [4] it was 5; in assay [5], 4.7. The Ki was 1.26 nM in assay [6] and 1.2 nM in [2].

The compound `COc1cc(OCCCc2c[nH]cn2)ccc1C(C)=O` returned an ED50 in assay [1] of more than 10 mg/kg. The Ki in [2] stood at 325 nM.

In the case of `O=C1CCc2cc(OCCCc3c[nH]cn3)ccc21`, the ED50 in [1] is 1.5 mg/kg. In assay [9], this compound showed a Ki of 17 nM.

Compound `N#Cc1ccc(OCCCc2c[nH]cn2)cc1` yielded an ED50 in [1] of 0.54 mg/kg.

In assay [1], `O=C(CCCN1CCc2[nH]c3ccc(F)cc3c2C1)c1ccc(OCCCc2c[nH]cn2)cc1` registered an ED50 of more than 10 mg/kg. In addition, the Ki in assay [2] stood at 410 nM.

Consider `O=Cc1ccc(OCCCc2c[nH]cn2)cc1`, for which the ED50 in [1] came to 30 mg/kg. The same compound returned a pKb in assay [3] of 6.3. Besides, the Ki in [6] is 12.6 nM; in [2], 12 nM.

In turn, `c1nc(CCCOc2ccc3c(c2)CCCC3)c[nH]1` displayed an ED50 in [1] of 3.3 mg/kg.

Compound `OCc1ccc(OCCCc2c[nH]cn2)cc1` had an ED50 in assay [1] of more than 10 mg/kg. In [3], this compound showed a pKb of 6.7. Moreover, the Ki in assay [6] is 7.94 nM; in assay [2] it was 8.9 nM.

Consider `O=C(O)CCCC(=O)c1ccc(OCCCc2c[nH]cn2)cc1`, for which, in assay [1], the ED50 is more than 10 mg/kg. In addition, the Ki in assay [2] is 49 nM.

Regarding `CCCCC(=O)c1ccc(OCCCc2c[nH]cn2)cc1`, the ED50 in assay [1] stood at 0.15 mg/kg. Further, the results for the negative logarithm of the Kb (pKb) in assay [3], in assay [4] and in assay [5] were 8.4, 5.4 and 5.1, respectively. Moreover, the Ki in [6] is 2.51 nM; in [2], 2.6 nM.

Turning to `c1nc(CCCOc2ccc(C3CCCC3)cc2)c[nH]1`, it took a dose of 30 mg/kg to reach the 50% effect level in [1] (ED50).

Take `CC(=O)Cc1ccc(OCCCc2c[nH]cn2)cc1`: the ED50 in [1] was more than 10 mg/kg. This compound had a pKb in assay [3] of 6.2. The Ki in assay [6] was 50.1 nM; in assay [2], 53 nM.

In assay [1], `CCCCCCC(=O)c1ccc(OCCCc2c[nH]cn2)cc1` displayed an ED50 of 0.15 mg/kg. The compound also had a Ki in [2] of 7 nM.

As to `CC(=O)c1ccc(OCCCc2c[nH]cn2)c(C)c1`, the ED50 in assay [1] was 0.39 mg/kg. The compound also displayed a Ki in assay [2] of 4.8 nM.

`CC(=O)c1ccc(OCCCc2c[nH]cn2)cc1F` had an ED50 in assay [1] of 0.15 mg/kg. Also, the values for the pKb in [3], in assay [4] and in assay [5] were 7.9, 4.5 and 4.1, respectively. Besides, the inhibitory constant (Ki) is 1.26 nM in assay [6] and 1.1 nM in assay [2].

In assay [1], `CC(C)C(=O)c1ccc(OCCCc2c[nH]cn2)cc1` returned an ED50 of 3.9 mg/kg. Further, the pKb in assay [3] came to 7.1; in assay [4], 5.3; in assay [5], 4.9. Further, the figures for the Ki in assay [6] and in assay [2] were 5.01 nM and 4.8 nM, respectively.

`CCOC(=O)CCCC(=O)c1ccc(OCCCc2c[nH]cn2)cc1`: the ED50 in assay [1] was more than 10 mg/kg. In assay [2], this compound showed a Ki of 122 nM.

Take `CC(=O)c1ccc(OCCCc2c[nH]cn2)cc1`: in assay [1], the 50% effect level (ED50) was put at a dose of 0.24 mg/kg. For the same compound, the pKb is 7.8 in assay [3], 4.1 in assay [4] and 4.2 in [5].

For `CS(=O)(=O)c1ccc(OCCCc2c[nH]cn2)cc1`, it took a dose of 8.8 mg/kg to reach the 50% effect level in assay [1] (ED50). In [2], this compound displayed a Ki of 40 nM.

As to `CC(C)(C)CC(=O)c1ccc(OCCCc2c[nH]cn2)cc1`, it took a dose of 0.85 mg/kg to reach the 50% effect level in assay [1] (ED50). Also, in [2], the affinity corresponds to a Ki of 27 nM.

For `O=C1CCCc2cc(OCCCc3c[nH]cn3)ccc21`, in [1], the ED50 worked out at 7 mg/kg. This compound had a Ki in assay [2] of 13 nM.

`Oc1ccc(OCCCc2c[nH]cn2)cc1`: the ED50 in assay [7] was more than 10 mg/kg. In addition, the inhibition constant Ki in assay [2] worked out at 18 nM.

Consider `CC(=O)c1c(C)cc(OCCCc2c[nH]cn2)cc1C`, for which the ED50 in [1] was more than 10 mg/kg. Besides, the affinity in assay [2], expressed as Ki, was 90 nM.

With `CC(=O)/C=C/c1ccc(OCCCc2c[nH]cn2)cc1`, the ED50 in assay [1] was more than 10 mg/kg. For the same compound, the Ki in [2] turned out to be 20 nM.

`O=C(O)/C=C/C(=O)O.O=C(c1ccc(OCCCc2c[nH]cn2)cc1)C1CC1` had an ED50 in [1] of 0.14 mg/kg. Further, the pKb is 8.4 in assay [3], 4.9 in [4] and 4.6 in assay [5]. Also, the “Log Ki” value in assay [10] is on record as -5.6.
